Data from ChEMBL document CHEMBL3400032 (Bioorg Med Chem, 2015).

Assays:
Liver microsome [1] = experiment: Clearance in Sprague-Dawley rat liver microsomes assessed per mg protein
[2] = Half life in rat at 3 mg/kg, iv; type: ADME, organism-based; set-up: dose 3 mg/kg, route intravenous; settings: in vivo
[3] = Permeability of the compound at pH 7.4 by PAMPA; type: ADME; settings: read-out: permeability
[4] = AUC in rat at 3 mg/kg, iv; type: ADME, organism-based; set-up: dose 3 mg/kg, route intravenous; settings: plasma
[5] = Clearance in rat at 3 mg/kg, iv; type: ADME, organism-based; set-up: dose 3 mg/kg, route intravenous; settings: in vivo
Liver microsome [6] = experiment: Clearance in human liver microsomes assessed per mg protein
[7] = Permeability of the compound at pH 5 by PAMPA; type: ADME; settings: read-out: permeability
[8] = Volume of distribution at steady state in rat at 3 mg/kg, iv; type: ADME, organism-based; set-up: route intravenous, dose 3 mg/kg; settings: in vivo, read-out: Vdss
[9] = Drug metabolism in human liver S9 fraction assessed as compound remaining at 1 uM after 30 mins by HPLC/MS/MS analysis relative to control; type: ADME, subcellular; settings: read-out: Stability
Summary of the method: (§1)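 Test compound at 1 µM final, incubated 30 min at 37 °C in serum, or in S9 mix (50 mM potassium phosphate pH 7.4, 3 mM NADPH, 1 mg protein/mL pooled male SD rat or human liver S9). Preincubated 5 min at 37 °C, compound added in acetonitrile–water (1:1), stopped with ice-cold acetonitrile, centrifuged, filtered, parent and carboxylate hydrolysate quantified by HPLC-MS/MS.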

Serum [10] = experiment: Drug metabolism in human serum assessed as 2-(3-aminopiperidin-1-yl)-3-(2-chlorobenzyl)-5-methyl-4-oxo-4,5-dihydro-3H-imidazo[4,5-c]quinoline-8-carboxylic acid formation at 1 uM after 30 mins by HPLC/MS/MS analysis relative to control; type: ADME, cell-free; settings: 0.5 h; summary of the method: as §1
[11] = Drug metabolism in human liver S9 fraction assessed as 2-(3-aminopiperidin-1-yl)-3-(2-chlorobenzyl)-5-methyl-4-oxo-4,5-dihydro-3H-imidazo[4,5-c]quinoline-8-carboxylic acid formation at 1 uM after 30 mins by HPLC/MS/MS analysis relative to control; type: ADME, subcellular; settings: s9, 0.5 h; summary of the method: as §1
Serum [12] = experiment: Drug metabolism in rat serum assessed as 2-(3-aminopiperidin-1-yl)-3-(2-chlorobenzyl)-5-methyl-4-oxo-4,5-dihydro-3H-imidazo[4,5-c]quinoline-8-carboxylic acid formation at 1 uM after 30 mins by HPLC/MS/MS analysis relative to control; type: ADME, cell-free; settings: 0.5 h; summary of the method: as §1
[13] = Drug metabolism in Sprague-Dawley rat liver S9 fraction assessed as 2-(3-aminopiperidin-1-yl)-3-(2-chlorobenzyl)-5-methyl-4-oxo-4,5-dihydro-3H-imidazo[4,5-c]quinoline-8-carboxylic acid formation at 1 uM after 30 mins by HPLC/MS/MS analysis relative to control; type: ADME, subcellular; settings: s9, 0.5 h; summary of the method: as §1
[14] = Drug metabolism in human serum assessed as compound remaining at 1 uM after 30 mins by HPLC/MS/MS analysis relative to control; type: ADME, cell-free; settings: read-out: Stability; summary of the method: as §1
[15] = Drug metabolism in Sprague-Dawley rat liver S9 fraction assessed as compound remaining at 1 uM after 30 mins by HPLC/MS/MS analysis relative to control; type: ADME, subcellular; settings: read-out: Stability; summary of the method: as §1
[16] = Drug metabolism in rat serum assessed as compound remaining at 1 uM after 30 mins by HPLC/MS/MS analysis relative to control; type: ADME, cell-free; settings: read-out: Stability; summary of the method: as §1
Rattus norvegicus [17] = experiment: Oral bioavailability in rat assessed as 2-(3-aminopiperidin-1-yl)-3-(2-chlorobenzyl)-5-methyl-4-oxo-4,5-dihydro-3H-imidazo[4,5-c]quinoline-8-carboxylic acid level at 10 mg/kg; type: ADME, organism-based; settings: in vivo
[18] = Solubility of the compound at pH 5.5; type: physicochemical; settings: buffer
Dipeptidyl peptidase 4 = Dipeptidyl peptidase 4 (Homo sapiens, UniProt P27487); experiment: Inhibition of human DPP4
Rattus norvegicus [19] = experiment: Cmax in rat assessed as 2-(3-aminopiperidin-1-yl)-3-(2-chloro-5-fluorobenzyl)-5-methyl-4-oxo-4,5-dihydro-3H-imidazo[4,5-c]quinoline-8-carboxylic acid level at 10 mg/kg, po; type: ADME, organism-based; set-up: dose 10 mg/kg, route oral; settings: in vivo
Rattus norvegicus [20] = experiment: Oral bioavailability in rat assessed as 2-(3-aminopiperidin-1-yl)-3-(2-chloro-5-fluorobenzyl)-5-methyl-4-oxo-4,5-dihydro-3H-imidazo[4,5-c]quinoline-8-carboxylic acid level at 10 mg/kg; type: ADME, organism-based; settings: in vivo
[21] = Solubility of the compound at pH 2.5; type: physicochemical; settings: buffer
Rattus norvegicus [22] = experiment: Tmax in rat assessed as 2-(3-aminopiperidin-1-yl)-3-(2-chloro-5-fluorobenzyl)-5-methyl-4-oxo-4,5-dihydro-3H-imidazo[4,5-c]quinoline-8-carboxylic acid level at 10 mg/kg, po; type: ADME, organism-based; set-up: dose 10 mg/kg, route oral; settings: in vivo
Rattus norvegicus [23] = experiment: AUC in rat assessed as 2-(3-aminopiperidin-1-yl)-3-(2-chloro-5-fluorobenzyl)-5-methyl-4-oxo-4,5-dihydro-3H-imidazo[4,5-c]quinoline-8-carboxylic acid level at 10 mg/kg, po; type: ADME, organism-based, Plasma; set-up: dose 10 mg/kg, route oral; settings: in vivo
[24] = Solubility of the compound at pH 7.4; type: physicochemical; settings: buffer
[25] = Half life in rat at 1 mg/kg, iv; type: ADME, organism-based; set-up: dose 1 mg/kg, route intravenous; settings: in vivo
[26] = AUC in rat at 1 mg/kg, iv; type: ADME, organism-based; set-up: dose 1 mg/kg, route intravenous; settings: plasma
[27] = Clearance in rat at 1 mg/kg, iv; type: ADME, organism-based; set-up: dose 1 mg/kg, route intravenous; settings: in vivo
[28] = Volume of distribution at steady state in rat at 1 mg/kg, iv; type: ADME, organism-based; set-up: dose 1 mg/kg, route intravenous; settings: in vivo, read-out: Vdss

Chain of Dipeptidyl peptidase 4 (P27487 whole entry): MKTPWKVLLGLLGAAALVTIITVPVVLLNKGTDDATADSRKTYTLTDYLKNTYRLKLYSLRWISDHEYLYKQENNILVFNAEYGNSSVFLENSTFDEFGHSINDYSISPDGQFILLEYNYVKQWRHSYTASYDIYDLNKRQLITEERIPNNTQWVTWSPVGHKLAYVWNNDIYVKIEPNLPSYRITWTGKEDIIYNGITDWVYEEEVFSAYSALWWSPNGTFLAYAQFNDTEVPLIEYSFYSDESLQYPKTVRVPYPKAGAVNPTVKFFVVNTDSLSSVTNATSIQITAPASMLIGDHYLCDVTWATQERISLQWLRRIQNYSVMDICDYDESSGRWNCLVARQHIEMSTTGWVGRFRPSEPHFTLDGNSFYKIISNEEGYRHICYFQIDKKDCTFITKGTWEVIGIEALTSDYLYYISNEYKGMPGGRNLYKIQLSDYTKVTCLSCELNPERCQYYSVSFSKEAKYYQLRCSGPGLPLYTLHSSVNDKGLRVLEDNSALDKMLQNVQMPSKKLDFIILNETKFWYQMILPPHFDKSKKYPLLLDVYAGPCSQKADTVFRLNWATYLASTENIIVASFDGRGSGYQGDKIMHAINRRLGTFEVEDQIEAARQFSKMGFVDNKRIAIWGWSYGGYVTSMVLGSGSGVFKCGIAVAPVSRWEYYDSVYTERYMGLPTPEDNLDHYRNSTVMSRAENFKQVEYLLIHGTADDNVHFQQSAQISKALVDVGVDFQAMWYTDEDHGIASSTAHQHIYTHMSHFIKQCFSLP

Papp [3]	Papp [7]	remaining at 0.5 h, 1 µM [9]	Drug metabolism (Serum [10])	Drug metabolism [11]	Drug metabolism (Serum [12])	Drug metabolism [13]	remaining at 0.5 h, 1 µM [14]	remaining at 0.5 h, 1 µM [15]	remaining at 0.5 h, 1 µM [16]	SMILES	other results
< 0.1 ×10⁻⁶ cm/s	< 0.1 ×10⁻⁶ cm/s									Cn1c(=O)c2c(nc(N3CCC[C@@H](N)C3)n2Cc2ccccc2Cl)c2ccc(C(=O)O)cc21	CLH (Liver microsome [1]): < 10 µL/min/mg; half-life [2]: 0.6 h; AUC [4]: 276 ng·h/mL; clearance [5]: 181 mL/min/kg; CLH (Liver microsome [6]): < 10 µL/min/mg; Vd [8]: 4.5 L/kg
47.4 ×10⁻⁶ cm/s	34.1 ×10⁻⁶ cm/s	> 99%	metabolite_detected	metabolite_detected	metabolite_detected	metabolite_detected	80%	< 0.5%	72%	COC(=O)c1ccc2c(c1)c1nc(N3CCC[C@@H](N)C3)n(Cc3ccccc3Cl)c1c(=O)n2C.Cl	F (Rattus norvegicus [17]): 2.4%
7.1 ×10⁻⁶ cm/s	0.9 ×10⁻⁶ cm/s	37%	metabolite_detected	metabolite_detected	metabolite_detected	metabolite_detected	6.8%	> 99%	50%	Cl.Cn1c(=O)c2c(nc(N3CCC[C@@H](N)C3)n2Cc2ccccc2Cl)c2cc(C(=O)OCCN3CCOCC3)ccc21	
< 0.1 ×10⁻⁶ cm/s	< 0.1 ×10⁻⁶ cm/s	> 99%	metabolite_detected	metabolite_detected	metabolite_detected	metabolite_detected	< 0.5%	> 99%	38%	CN(C)CCCOC(=O)c1ccc2c(c1)c1nc(N3CCC[C@@H](N)C3)n(Cc3ccccc3Cl)c1c(=O)n2C.Cl	
6.3 ×10⁻⁶ cm/s	6.5 ×10⁻⁶ cm/s	< 0.5%	metabolite_detected	metabolite_detected	metabolite_detected	metabolite_detected	73%	< 0.5%	0.6%	Cl.Cn1c(=O)c2c(nc(N3CCC[C@@H](N)C3)n2Cc2ccccc2Cl)c2cc(C(=O)OCOC(=O)C(C)(C)C)ccc21	
										Cn1c(=O)c2c(nc(N3CCC[C@@H](N)C3)n2Cc2cc(F)ccc2Cl)c2cc(C(=O)O)ccc21	half-life [25]: 1.3 h; AUC [26]: 75.3 ng·h/mL; CLH (Liver microsome [1]): < 10 µL/min/mg; clearance [27]: 222 mL/min/kg; CLH (Liver microsome [6]): < 10 µL/min/mg; Vd [28]: 7.1 L/kg

SMILES	Papp [3]	Papp [7]	remaining at 0.5 h, 1 µM [9]	Drug metabolism (Serum [10])	Drug metabolism [11]	Drug metabolism (Serum [12])	Drug metabolism [13]	remaining at 0.5 h, 1 µM [14]	remaining at 0.5 h, 1 µM [15]	remaining at 0.5 h, 1 µM [16]	other results
Cc1oc(=O)oc1COC(=O)c1ccc2c(c1)c1nc(N3CCC[C@@H](N)C3)n(Cc3cc(F)ccc3Cl)c1c(=O)n2C.Cl	8.4 ×10⁻⁶ cm/s	11 ×10⁻⁶ cm/s	3.5%					< 0.5%	1%	< 0.5%	solubility [18]: 2 µg/mL; IC50 (Dipeptidyl peptidase 4): 4.7 nM; Cmax (Rattus norvegicus [19]): 14.8 ng/mL; F (Rattus norvegicus [20]): 11.7%; solubility [21]: 25 µg/mL; Tmax (Rattus norvegicus [22]): 2 h; AUC (Rattus norvegicus [23]): 72.7 ng·h/mL; solubility [24]: < 1 µg/mL
